The values below come from ChEMBL document CHEMBL6096655, “Discovery of a novel, selective CK2 inhibitor class with an unusual basic scaffold” (Eur J Med Chem, 2025).

Structures are written as SMILES.

In one series the test system is 786-0. Description: Antiproliferative activity against human 786-0 cells assessed as inhibition of cell growth measured after 3 to 4 days by MTT assay. The series is classed as functional. The conditions noted are these: time 3-4 day. The method, boiled down:
(§1)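 786-O or U937 cells grown in RPMI with 2 mM L-glutamine, 1% pen/strep and 10% FCS. Cells were seeded at 5000 per well and left overnight, then switched to 1% FCS medium containing compound or DMSO (max. 0.2% final). Growth ran 3–4 days at 37 °C in 5% CO₂ without medium change, followed by MTT read-out. GI50 is the mean ± SD of at least two independent experiments.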
(Formazan colour is commonly taken as a measure of viable cells.)

In the next series the test system is U-937. Description: Antiproliferative activity against human U-937 cells assessed as inhibition of cell growth measured after 3 to 4 days by MTT assay. Format: functional. The conditions noted are these: time 3-4 day. The essentials: as §1
The nature of series [1]: Antiproliferative activity against HEK293 cells assessed as inhibition of cell growth measured after 3 to 4 days by MTT assay. The series is classed as toxicity, cell-based. Conditions: human, time 3-4 day. The essentials: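 HEK293 cells grown in DMEM with 2 mM L-glutamine, 1% pen/strep and 10% FCS. Cells were seeded at 5000 per well, left overnight, then given medium with 1% FCS plus compound or DMSO (max. 0.2% final). They were grown 3–4 days at 37 °C in 5% CO₂ with no medium change, and growth was read by MTT.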

Series [2] has as its target Aurora kinase B (Homo sapiens) (UniProt Q96GD4). In words: Inhibition of human recombinant AURKB at 2 uM by Eurofins kinase assay relative to control.
For series [3], the target named is Dual specificity tyrosine-phosphorylation-regulated kinase 1B (Homo sapiens) (UniProt Q9Y463). In words: Inhibition of human recombinant DYRK1B at 2 uM by Eurofins kinase assay relative to control.
Series [4] has as its system Receptor-type tyrosine-protein kinase FLT3 (Homo sapiens), P36888 [D835Y]. In words: Inhibition of human recombinant his tagged FLT3 D835Y expressed in insect cells at 2 uM by Eurofins kinase assay relative to control.
Series [5] has as its target Homeodomain-interacting protein kinase 1 (Homo sapiens) (UniProt Q86Z02). In words: Inhibition of human recombinant HIPK1 at 2 uM by Eurofins kinase assay relative to control.
The target in series [6] is Homeodomain-interacting protein kinase 2 (Homo sapiens) (UniProt Q9H2X6). In words: Inhibition of human recombinant HIPK2 at 2 uM by Eurofins kinase assay relative to control.
Homeodomain-interacting protein kinase 2 (Homo sapiens), sequence (Q9H2X6 whole entry, looked up): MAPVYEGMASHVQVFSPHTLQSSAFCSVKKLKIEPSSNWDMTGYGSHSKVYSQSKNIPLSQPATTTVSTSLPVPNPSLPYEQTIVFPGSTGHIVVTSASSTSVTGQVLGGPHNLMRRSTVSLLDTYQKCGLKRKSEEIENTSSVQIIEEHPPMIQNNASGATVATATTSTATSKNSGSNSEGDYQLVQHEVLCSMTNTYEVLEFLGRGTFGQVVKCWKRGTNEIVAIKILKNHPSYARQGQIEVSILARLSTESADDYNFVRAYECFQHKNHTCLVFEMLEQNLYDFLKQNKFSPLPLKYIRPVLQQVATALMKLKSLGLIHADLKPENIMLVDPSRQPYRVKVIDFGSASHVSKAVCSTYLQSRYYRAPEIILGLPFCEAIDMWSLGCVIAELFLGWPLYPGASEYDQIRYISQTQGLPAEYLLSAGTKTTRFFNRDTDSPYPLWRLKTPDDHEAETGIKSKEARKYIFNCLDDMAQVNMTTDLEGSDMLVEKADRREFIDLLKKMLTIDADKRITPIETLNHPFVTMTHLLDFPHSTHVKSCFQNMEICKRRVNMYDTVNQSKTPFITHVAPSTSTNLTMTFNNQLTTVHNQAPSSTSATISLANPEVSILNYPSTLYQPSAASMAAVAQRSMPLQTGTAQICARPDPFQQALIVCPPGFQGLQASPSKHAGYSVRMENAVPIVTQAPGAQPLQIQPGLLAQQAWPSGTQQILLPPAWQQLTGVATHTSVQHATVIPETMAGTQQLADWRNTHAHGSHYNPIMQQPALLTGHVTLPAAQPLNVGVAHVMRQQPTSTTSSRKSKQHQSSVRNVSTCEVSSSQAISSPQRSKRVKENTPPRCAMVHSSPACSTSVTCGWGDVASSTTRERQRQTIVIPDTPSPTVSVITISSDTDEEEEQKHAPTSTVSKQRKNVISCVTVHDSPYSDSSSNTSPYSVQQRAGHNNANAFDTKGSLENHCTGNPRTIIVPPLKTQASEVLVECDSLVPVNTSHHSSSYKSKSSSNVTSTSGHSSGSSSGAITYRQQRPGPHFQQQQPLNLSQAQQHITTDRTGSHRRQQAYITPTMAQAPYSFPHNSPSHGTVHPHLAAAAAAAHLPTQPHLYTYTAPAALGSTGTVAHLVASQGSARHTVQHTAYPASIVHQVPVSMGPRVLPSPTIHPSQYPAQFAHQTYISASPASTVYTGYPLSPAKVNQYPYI
The target in series [7] is Homeodomain-interacting protein kinase 3 (Homo sapiens) (UniProt Q9H422). Description: Inhibition of human recombinant HIPK3 at 2 uM by Eurofins kinase assay relative to control.
In series [8] the target is Mitogen-activated protein kinase 1 (Homo sapiens) (UniProt P28482). In words: Inhibition of human MAPK1 at 2 uM by Eurofins kinase assay relative to control.
Mitogen-activated protein kinase 1 (Homo sapiens), sequence (P28482 whole entry): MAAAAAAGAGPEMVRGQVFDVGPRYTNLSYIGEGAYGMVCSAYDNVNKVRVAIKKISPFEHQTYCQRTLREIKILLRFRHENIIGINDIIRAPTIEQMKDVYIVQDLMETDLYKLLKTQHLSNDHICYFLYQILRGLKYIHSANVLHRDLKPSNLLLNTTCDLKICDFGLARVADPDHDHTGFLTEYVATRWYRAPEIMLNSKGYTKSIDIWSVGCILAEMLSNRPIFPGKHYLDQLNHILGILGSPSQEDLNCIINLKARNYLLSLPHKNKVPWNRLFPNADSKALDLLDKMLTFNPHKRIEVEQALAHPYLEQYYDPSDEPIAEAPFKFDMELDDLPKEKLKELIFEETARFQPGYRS
In series [9] the target is Mitogen-activated protein kinase 12 (Homo sapiens) (UniProt P53778). In words: Inhibition of human recombinant MAPK12 at 2 uM by Eurofins kinase assay relative to control.
The target in series [10] is Hepatocyte growth factor receptor (Homo sapiens) (UniProt P08581). Description: Inhibition of human MET at 2 uM by Eurofins kinase assay relative to control.
Hepatocyte growth factor receptor (Homo sapiens), sequence (P08581 whole entry, the tested form may be a part): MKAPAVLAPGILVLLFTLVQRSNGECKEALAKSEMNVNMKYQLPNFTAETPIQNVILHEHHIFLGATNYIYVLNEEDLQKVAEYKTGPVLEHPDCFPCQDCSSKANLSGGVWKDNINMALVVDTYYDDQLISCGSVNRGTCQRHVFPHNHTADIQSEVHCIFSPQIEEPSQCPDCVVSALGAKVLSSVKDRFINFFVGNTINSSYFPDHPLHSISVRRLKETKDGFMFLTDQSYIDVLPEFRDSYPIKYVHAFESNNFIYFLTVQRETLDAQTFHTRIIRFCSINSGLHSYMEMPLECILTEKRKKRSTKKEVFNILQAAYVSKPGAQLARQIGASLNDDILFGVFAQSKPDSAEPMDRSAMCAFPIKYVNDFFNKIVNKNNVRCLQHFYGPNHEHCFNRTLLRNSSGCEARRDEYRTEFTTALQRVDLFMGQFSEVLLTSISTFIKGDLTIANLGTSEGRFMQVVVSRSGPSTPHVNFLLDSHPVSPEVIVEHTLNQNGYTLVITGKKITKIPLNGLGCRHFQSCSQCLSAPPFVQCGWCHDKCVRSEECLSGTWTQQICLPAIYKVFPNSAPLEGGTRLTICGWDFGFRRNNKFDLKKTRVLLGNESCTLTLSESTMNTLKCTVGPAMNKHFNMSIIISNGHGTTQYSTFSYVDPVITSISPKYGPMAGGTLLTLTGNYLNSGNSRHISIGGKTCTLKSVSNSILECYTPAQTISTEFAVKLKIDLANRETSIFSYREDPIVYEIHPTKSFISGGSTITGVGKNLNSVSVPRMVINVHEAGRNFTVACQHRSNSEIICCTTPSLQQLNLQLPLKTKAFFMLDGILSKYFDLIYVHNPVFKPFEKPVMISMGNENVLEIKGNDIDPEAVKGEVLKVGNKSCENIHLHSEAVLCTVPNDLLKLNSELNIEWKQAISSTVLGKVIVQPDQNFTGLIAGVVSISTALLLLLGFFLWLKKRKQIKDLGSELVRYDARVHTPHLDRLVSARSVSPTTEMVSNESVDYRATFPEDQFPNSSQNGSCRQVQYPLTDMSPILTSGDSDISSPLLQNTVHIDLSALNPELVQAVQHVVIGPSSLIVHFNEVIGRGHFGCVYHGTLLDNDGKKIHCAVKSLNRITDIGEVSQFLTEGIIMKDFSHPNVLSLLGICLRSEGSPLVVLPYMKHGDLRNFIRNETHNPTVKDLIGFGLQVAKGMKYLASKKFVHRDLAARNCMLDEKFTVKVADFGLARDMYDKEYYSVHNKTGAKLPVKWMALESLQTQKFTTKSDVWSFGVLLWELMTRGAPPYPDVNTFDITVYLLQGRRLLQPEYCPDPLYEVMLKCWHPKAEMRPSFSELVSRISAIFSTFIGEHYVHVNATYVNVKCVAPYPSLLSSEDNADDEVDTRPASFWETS
The target in series [11] is PAS domain-containing serine/threonine-protein kinase (Homo sapiens) (UniProt Q96RG2). In words: Inhibition of human recombinant PASK at 2 uM by Eurofins kinase assay relative to control.
For another series, the species on record is Homo sapiens. In words: Inhibition of human recombinant His-tagged PIK3CA/PIK3R1 at 2 uM by Eurofins kinase assay relative to control.
Series [12] concerns the target Serine/threonine-protein kinase pim-1 (Homo sapiens) (UniProt P11309). Description: Inhibition of human recombinant PIM1 at 2 uM by Eurofins kinase assay relative to control.
Series [13] is described as follows: Upregulation of PARP cleavage in human U-937 cells by measuring signal 1 at 30 uM measured after 48 hrs by immunoblot analysis. Format: functional. The method, boiled down: (§2)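 U937 cells exposed to compound or DMSO for 48 h, then lysed in Laemmli buffer. Lysates were run on 8–16% gradient SDS-PAGE, semi-dry blotted to PVDF and probed for PARP. Detection used IR-fluorescent secondary antibodies. The cleaved/uncleaved PARP signal ratio was obtained by densitometry. Results are representative of two independent experiments.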
(In western blotting, separated proteins are transferred to a membrane and probed.)

The nature of series [14]: Upregulation of PARP cleavage in human U-937 cells by measuring signal 2 at 10 uM measured after 48 hrs by immunoblot analysis. Format: functional. The essentials:
as §2

Series [15] is described as follows: Upregulation of PARP cleavage in human U-937 cells by measuring signal 2 at 15 uM measured after 48 hrs by immunoblot analysis. Format: functional. The method, boiled down: (§3)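 U937 lymphoma cells grown in RPMI with 2 mM L-glutamine, 1 % pen/strep and 10 % FCS; exposed to compound or DMSO solvent control for 48 h. Total cellular proteins harvested and immunoblotted with an antibody against phosphorylated CK2-substrate motifs and for PARP. Read-out is the densitometric ratio of cleaved to uncleaved PARP signal. Representative of two independent experiments.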

A short description of series [16]: Upregulation of PARP cleavage in human U-937 cells by measuring signal 2 at 30 uM measured after 48 hrs by immunoblot analysis. Format: functional. The method, boiled down:
as §3

The target of series [17] is Signal transducer and activator of transcription 3 (Homo sapiens) (UniProt P40763). Description: Inhibition of STAT3 phosphorylation in human 786-O cells at 6 uM measured after 48 hrs by immunoblot analysis relative to control.
Signal transducer and activator of transcription 3 (Homo sapiens), sequence (P40763 whole entry): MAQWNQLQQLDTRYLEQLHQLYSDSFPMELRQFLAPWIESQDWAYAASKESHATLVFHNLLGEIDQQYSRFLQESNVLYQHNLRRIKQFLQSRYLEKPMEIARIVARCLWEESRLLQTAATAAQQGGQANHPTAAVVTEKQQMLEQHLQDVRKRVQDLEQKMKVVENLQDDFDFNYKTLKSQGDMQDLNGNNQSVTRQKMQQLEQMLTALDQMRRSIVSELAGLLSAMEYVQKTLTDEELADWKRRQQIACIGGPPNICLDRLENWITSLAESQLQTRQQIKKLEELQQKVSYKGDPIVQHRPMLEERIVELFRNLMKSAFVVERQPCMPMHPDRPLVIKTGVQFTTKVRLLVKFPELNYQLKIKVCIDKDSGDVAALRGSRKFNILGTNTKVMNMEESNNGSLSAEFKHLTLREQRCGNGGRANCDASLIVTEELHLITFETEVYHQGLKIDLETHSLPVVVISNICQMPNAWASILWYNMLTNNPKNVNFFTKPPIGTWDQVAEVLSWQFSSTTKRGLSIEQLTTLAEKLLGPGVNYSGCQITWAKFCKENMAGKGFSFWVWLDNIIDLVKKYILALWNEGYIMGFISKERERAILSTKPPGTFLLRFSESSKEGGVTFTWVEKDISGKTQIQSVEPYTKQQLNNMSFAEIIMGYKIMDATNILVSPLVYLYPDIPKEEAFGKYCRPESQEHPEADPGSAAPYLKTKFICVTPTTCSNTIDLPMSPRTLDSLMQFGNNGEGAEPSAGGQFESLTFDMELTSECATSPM
Series [18] shares this target. Description: Inhibition of STAT3 phosphorylation in human 786-O cells at 8 uM measured after 48 hrs by immunoblot analysis relative to control.
Series [19] has as its target T1, Hsp90 co-chaperone Cdc37 (Homo sapiens) (UniProt Q16543).
T1 sequence (whole entry): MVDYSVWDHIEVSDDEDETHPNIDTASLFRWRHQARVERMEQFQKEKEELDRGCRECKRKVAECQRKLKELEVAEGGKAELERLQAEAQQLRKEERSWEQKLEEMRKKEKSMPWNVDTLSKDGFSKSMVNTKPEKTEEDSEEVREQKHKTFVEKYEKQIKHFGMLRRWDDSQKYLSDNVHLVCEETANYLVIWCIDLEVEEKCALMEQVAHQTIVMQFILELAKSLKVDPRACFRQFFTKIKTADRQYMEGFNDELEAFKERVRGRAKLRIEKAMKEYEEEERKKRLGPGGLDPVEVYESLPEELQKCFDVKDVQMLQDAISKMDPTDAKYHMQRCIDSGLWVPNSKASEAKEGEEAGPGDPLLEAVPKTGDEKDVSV
In words: Inhibition of CDC37 phosphorylation in human 786-O cells at 6 uM measured after 48 hrs by immunoblot analysis relative to control.

For series [20], the target named is Signal transducer and activator of transcription 3 (Homo sapiens) (UniProt P40763). In words: Inhibition of STAT3 phosphorylation in human 786-O cells at 10 uM measured after 48 hrs by immunoblot analysis relative to control.
The target of series [21] is T1, Hsp90 co-chaperone Cdc37 (Homo sapiens). Description: Inhibition of CDC37 phosphorylation in human 786-O cells at 10 uM measured after 48 hrs by immunoblot analysis relative to control.

Homeodomain-interacting protein kinase 1 (Homo sapiens), sequence (Q86Z02 whole entry, looked up): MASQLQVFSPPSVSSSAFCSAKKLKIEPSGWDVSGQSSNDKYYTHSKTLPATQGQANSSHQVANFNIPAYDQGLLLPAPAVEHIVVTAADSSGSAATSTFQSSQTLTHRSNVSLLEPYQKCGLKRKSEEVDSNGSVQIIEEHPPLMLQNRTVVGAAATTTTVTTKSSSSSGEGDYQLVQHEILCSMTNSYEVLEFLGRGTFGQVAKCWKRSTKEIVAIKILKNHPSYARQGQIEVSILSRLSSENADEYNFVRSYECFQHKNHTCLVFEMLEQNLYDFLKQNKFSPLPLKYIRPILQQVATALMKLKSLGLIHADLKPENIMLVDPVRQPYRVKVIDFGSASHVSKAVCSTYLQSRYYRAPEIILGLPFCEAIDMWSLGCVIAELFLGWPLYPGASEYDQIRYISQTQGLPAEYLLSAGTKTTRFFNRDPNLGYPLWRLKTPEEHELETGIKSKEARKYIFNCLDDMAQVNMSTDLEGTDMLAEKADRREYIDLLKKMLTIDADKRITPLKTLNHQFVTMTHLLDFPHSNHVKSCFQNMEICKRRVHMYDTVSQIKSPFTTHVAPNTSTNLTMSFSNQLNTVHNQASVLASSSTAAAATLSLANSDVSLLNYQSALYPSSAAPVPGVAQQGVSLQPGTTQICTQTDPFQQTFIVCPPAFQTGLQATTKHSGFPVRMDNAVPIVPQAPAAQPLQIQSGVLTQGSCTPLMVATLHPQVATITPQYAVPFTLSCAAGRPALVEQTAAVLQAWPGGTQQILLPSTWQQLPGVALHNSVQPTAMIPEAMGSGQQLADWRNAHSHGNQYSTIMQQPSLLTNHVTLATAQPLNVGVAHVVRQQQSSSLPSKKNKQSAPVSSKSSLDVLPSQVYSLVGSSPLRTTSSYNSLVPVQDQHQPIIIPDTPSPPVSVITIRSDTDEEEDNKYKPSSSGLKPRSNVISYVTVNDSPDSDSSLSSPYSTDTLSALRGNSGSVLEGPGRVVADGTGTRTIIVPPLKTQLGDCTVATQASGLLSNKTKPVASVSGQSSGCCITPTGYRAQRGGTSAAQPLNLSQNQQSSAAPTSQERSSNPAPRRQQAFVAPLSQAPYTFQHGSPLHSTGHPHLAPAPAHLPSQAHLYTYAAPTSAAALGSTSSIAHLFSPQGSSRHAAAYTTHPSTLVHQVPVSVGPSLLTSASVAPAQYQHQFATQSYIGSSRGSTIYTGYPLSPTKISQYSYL

Take `Clc1ccc(N2CCN(c3ncnc4sc5c(c34)CCNC5)CC2)cc1.O=C(O)C(F)(F)F`: the results for the GI50 (in the series with 786-0; with U-937; in [1]) were 7.3 µM, 7.5 µM and 30 µM, respectively. The inhibition amounted to 4% in series [2]; 2% in [3]; 11% in [4]; 5% in [5]; 15% in [6]; 9% in [7]. Also, the inhibition in [8] was determined as 2%; in series [9], 5%; in [10] it was 2%; in series [11], 0%; in the series listed under Homo sapiens, 0%; in [12], 0%. The inhibition in series [17] came out at 64%; in series [18], 80%; in [19] it was 0%; in [20], 97%; in [21], 12%. For the same molecule, the Activity turned out to be 98% in series [13], 38% in [14], 72% in [15] and 95% in series [16].

For orientation: GI50 means the concentration that inhibits growth by half. Broadly, the inhibition is the relative decrease from the control value, in per cent.
